Measured values from ChEMBL document CHEMBL2150889, “Azetidinyl oxadiazoles as potent mGluR5 positive allosteric modulators” (Bioorg Med Chem Lett, 2012).
Values after ≈ are worked out from the molar mass of the structure shown.

Columns and labels:
[1] = Plasma protein binding in human; assay type: ADME, cell-free; conditions: read-out: PPB (converted)
[2] = system: Liver microsomes; test: Intrinsic clearance in human liver microsomes; assay type: ADME, Microsome
Procedure, shortened: (§1)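 Intrinsic clearance was determined by the Obach method. Liver blood flow was taken as 1.5 L/min for human and 20 mL/min for rat. Human values are expressed in L/min and rat values in mL/min.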

[3] = Solubility of the compound in potassium phosphate buffer after 4 hrs by UPLC analysis; assay type: physicochemical
Procedure, shortened: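 DMSO stock of compound (300 μL) was diluted with 2 × 200 μL of 25 mM potassium phosphate buffer. The mixture was shaken on a titer plate shaker for 4 h.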

[4] = Plasma protein binding in rat; assay type: ADME, cell-free; conditions: read-out: PPB (converted)
[5] = Ratio of drug level in brain to plasma of rat at 10 mg/kg, po after 1 hr; assay type: ADME, organism-based; design: dose 10 mg/kg, route oral; conditions: brain and plasma, read-out: BPR
Procedure, shortened: (§2)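 Rats got a single 10 mg/kg oral dose (n = 2 animals). Brain and plasma were sampled at 1 h. Concentrations were measured by HPLC-tandem MS and averaged values reported. Brain/plasma ratio is brain level (ng/g) divided by plasma level (ng/mL).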

[6] = target: T1, Metabotropic glutamate receptor 5 (Homo sapiens, UniProt P41594); test: Positive allosteric modulation of human mGluR5 expressed in recombinant HEK293 cells by FLIPR assay; assay type: cell-based; design: Activity: concentration or dose not given beside the values
Procedure, shortened: (§3)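 HEK293 cells recombinantly expressing human mGluR5 were seeded at 2×10^4 cells/well on poly-D-lysine. They were incubated overnight at 37 °C in glutamate/glutamine-free medium, then loaded for 1 h at 37 °C with calcium 5 dye containing 3 U/ml glutamic pyruvic transaminase and 3 mM sodium pyruvate. Calcium flux was read by FLIPR.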

[7] = Plasma concentration in rat at 10 mg/kg, po after 1 hr; assay type: ADME, organism-based; design: dose 10 mg/kg, route oral; procedure, shortened: as §2
[8] = Drug uptake in rat brain at 10 mg/kg, po after 1 hr; assay type: ADME, organism-based; design: dose 10 mg/kg, route oral; conditions: read-out: Drug uptake; procedure, shortened: as §2
[9] = target: T1, Metabotropic glutamate receptor 5; test: Negative allosteric modulation of human mGluR5 expressed in recombinant HEK293 cells by FLIPR assay; assay type: cell-based; conditions: for inhibition: concentration not given here; procedure, shortened: as §3
[10] = system: Liver microsomes; test: Intrinsic clearance in rat liver microsomes; assay type: ADME, Microsome; procedure, shortened: as §1
[11] = target: T1, Metabotropic glutamate receptor 5; test: Binding affinity to human mGluR5 expressed in recombinant HEK293 cells by radiolabeled assay; assay type: cell-based
Target sequence in this assay (P41594 21-1212 limits assumed): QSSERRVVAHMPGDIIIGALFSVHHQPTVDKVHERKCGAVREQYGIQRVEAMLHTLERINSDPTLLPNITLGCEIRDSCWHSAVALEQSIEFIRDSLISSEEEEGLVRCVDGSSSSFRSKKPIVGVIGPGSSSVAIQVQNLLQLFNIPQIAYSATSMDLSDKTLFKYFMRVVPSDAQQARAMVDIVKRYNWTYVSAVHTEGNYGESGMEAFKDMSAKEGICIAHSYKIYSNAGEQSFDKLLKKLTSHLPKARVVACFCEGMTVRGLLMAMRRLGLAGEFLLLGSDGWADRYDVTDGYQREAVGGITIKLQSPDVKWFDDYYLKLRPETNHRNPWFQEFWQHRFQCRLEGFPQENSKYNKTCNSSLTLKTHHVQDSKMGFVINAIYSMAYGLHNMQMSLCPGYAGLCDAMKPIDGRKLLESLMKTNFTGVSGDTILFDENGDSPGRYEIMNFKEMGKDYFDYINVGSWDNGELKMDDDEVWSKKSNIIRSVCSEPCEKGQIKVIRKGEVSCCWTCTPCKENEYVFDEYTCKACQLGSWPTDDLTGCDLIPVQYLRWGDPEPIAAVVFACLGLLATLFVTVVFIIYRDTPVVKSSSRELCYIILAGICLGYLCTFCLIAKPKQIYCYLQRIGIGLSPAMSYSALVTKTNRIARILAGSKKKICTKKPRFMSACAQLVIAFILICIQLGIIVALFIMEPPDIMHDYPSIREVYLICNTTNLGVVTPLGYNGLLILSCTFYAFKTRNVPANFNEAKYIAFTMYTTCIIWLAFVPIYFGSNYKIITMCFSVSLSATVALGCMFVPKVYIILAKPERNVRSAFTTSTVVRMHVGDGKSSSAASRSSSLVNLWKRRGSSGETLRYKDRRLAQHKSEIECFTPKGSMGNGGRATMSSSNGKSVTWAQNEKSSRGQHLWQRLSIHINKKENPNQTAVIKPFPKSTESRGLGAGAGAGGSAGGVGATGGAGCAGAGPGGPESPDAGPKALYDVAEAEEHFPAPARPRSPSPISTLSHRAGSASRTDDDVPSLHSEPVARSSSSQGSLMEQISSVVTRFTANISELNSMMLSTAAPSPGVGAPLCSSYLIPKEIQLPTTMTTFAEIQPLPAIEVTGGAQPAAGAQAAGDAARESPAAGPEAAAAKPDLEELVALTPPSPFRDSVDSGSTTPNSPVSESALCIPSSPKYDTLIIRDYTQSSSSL

Compound | fraction unbound [1] | CLH [2] | solubility at 4 h [3] | fraction unbound [4] | Kp at 1 h [5] | Activity [6] | EC50 [6] | Emax [6] | concentration at 1 h [7] | concentration at 1 h [8] | IC50 [9] | CLH [10] | Activity [11] | inhibition [9]
O=C(C1CCC(F)(F)CC1)N1CC(c2nc(-c3cccc(Cl)c3)no2)C1 | 0.013 | 0.9 L/min | 130 µM (≈ 49.6 µg/mL) | 0.031 | 1.75 | 3% | 180 nM | 75% | 160 ng/mL | 280 ng/g | > 10000 nM | 24 mL/min | 3.8 µM | –
CC1CCCCC1C(=O)N1CC(c2nc(-c3cccc(F)c3)no2)C1 (stereo not given) | 0.034 | 1.6 L/min | 180 µM (≈ 61.8 µg/mL) | 0.055 | – | 48% | 540 nM | 87% | – | – | > 10000 nM | 13 mL/min | – | –
O=C(c1ccc(F)cc1)N1CC(c2nc(-c3cccc(Cl)c3)no2)C1 | – | – | 47 µM (≈ 16.8 µg/mL) | – | – | – | > 10000 nM | -12% | – | – | 4000 nM | – | – | 60%
O=C(N1CCC(F)CC1)N1CC(c2nc(-c3cccc(Cl)c3)no2)C1 | – | – | – | – | – | 61% | 990 nM | 41% | – | – | > 10000 nM | – | – | –
Cc1cccc(-c2noc(C3CN(C(=O)c4cccc(F)c4)C3)n2)c1 | – | – | – | – | – | – | > 10000 nM | 15% | – | – | 2100 nM | – | – | 62%
Cc1cccc(-c2noc([C@@H]3CCN3C(=O)Cc3ccc(F)cc3)n2)c1 | – | – | – | – | – | 30% | 1900 nM | 24% | – | – | > 10000 nM | – | – | –
CC1CCCC(C(=O)N2CC(c3nc(-c4cccc(Cl)c4)no3)C2)C1 (stereo not given) | – | – | – | – | – | 34% | 410 nM | 53% | – | – | > 10000 nM | – | – | –
O=C(N1CCCCCC1)N1CC(c2nc(-c3cccc(Cl)c3)no2)C1 | – | – | – | – | – | 41% | 47 nM | 44% | – | – | > 10000 nM | – | – | –
CC1CCC(C(=O)N2CC(c3nc(-c4cccc(Cl)c4)no3)C2)CC1 (stereo not given) | – | – | – | – | – | 120% | 1500 nM | 75% | – | – | > 10000 nM | – | – | –
Cc1cccc(-c2noc(C3CN(C(=O)C4CCCC(C)C4)C3)n2)c1 (stereo not given) | – | – | – | – | – | 19% | 500 nM | 46% | – | – | > 10000 nM | – | – | –
O=C(c1ccccc1F)N1CC[C@H]1c1nc(-c2cccc(F)c2)no1 | – | – | – | – | – | – | > 10000 nM | 57% | – | – | 920 nM | – | – | 68%
O=C([C@H]1CC2CCC1C2)N1CC(c2nc(-c3cccc(F)c3)no2)C1 (stereo not given in full) | 0.007 | 59 L/min | 54 µM (≈ 18.4 µg/mL) | 0.008 | 2.33 | – | 72 nM | 140% | 36 ng/mL | 84 ng/g | – | 16 mL/min | – | –
O=C(C1CCC2(CCC2)CC1)N1CC(c2nc(-c3cccc(Cl)c3)no2)C1 | – | – | – | – | – | 24% | 1100 nM | 40% | – | – | > 10000 nM | – | – | –
COC1CCN(C(=O)N2CC(c3nc(-c4cccc(Cl)c4)no3)C2)CC1 | – | – | – | – | – | – | > 10000 nM | 11% | – | – | > 10000 nM | – | – | –
O=C(C1CCC(C(F)(F)F)CC1)N1CC(c2nc(-c3cccc(F)c3)no2)C1 (stereo not given) | – | – | – | – | – | 37% | 680 nM | 56% | – | – | > 10000 nM | – | – | –
CC1CCN(C(=O)N2CC(c3nc(-c4cccc(Cl)c4)no3)C2)C1 (stereo not given) | – | – | – | – | – | – | > 10000 nM | 88% | – | – | > 10000 nM | – | – | 80%
Cc1cccc(-c2noc([C@@H]3CCN3C(=O)c3ccc(C#N)cc3)n2)c1 | – | – | – | – | – | – | > 10000 nM | 88% | – | – | 1400 nM | – | – | 72%
Cc1cccc(-c2noc(C3CN(C(=O)C4CCCC4)C3)n2)c1 | – | – | – | – | – | – | > 10000 nM | -7% | – | – | 2500 nM | – | – | 70%
O=C(C1CCCCC1)N1CC(c2nc(-c3cccc(Cl)c3)no2)C1 | – | – | – | – | – | 35% | 520 nM | 43% | – | – | > 10000 nM | – | – | –
Cc1ccc(S(=O)(=O)N2CC(c3nc(-c4cccc(Cl)c4)no3)C2)cc1 | – | – | – | – | – | – | > 10000 nM | 2% | – | – | 920 nM | – | – | 75%
